Screens: PubChem, several laboratories
The list is not random: actives were taken first. Their share in the collection is about 2.1%.
Runt-SMMHC FRET: Runt domain-CBFb-SMMHC interaction inhibition. hit rate 0.74% among 220,000. inhibition, % at 20 µM. Q01196+Q13951. Cerulean-Runt/Venus-CBFb-SMMHC FRET ratio 530/480, 1 h;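 active means mean inhibition across duplicate retests at 20 µM reaching about 50%, limit read from the data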;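 further: 0% = DMSO wells and 100% = wells with excess untagged CBFb-SMMHC; inhibitors lower the FRET ratio by blocking Runt binding to CBFb-SMMHC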
Target sequence (Q01196 whole entry, looked up, the tested form may be a part): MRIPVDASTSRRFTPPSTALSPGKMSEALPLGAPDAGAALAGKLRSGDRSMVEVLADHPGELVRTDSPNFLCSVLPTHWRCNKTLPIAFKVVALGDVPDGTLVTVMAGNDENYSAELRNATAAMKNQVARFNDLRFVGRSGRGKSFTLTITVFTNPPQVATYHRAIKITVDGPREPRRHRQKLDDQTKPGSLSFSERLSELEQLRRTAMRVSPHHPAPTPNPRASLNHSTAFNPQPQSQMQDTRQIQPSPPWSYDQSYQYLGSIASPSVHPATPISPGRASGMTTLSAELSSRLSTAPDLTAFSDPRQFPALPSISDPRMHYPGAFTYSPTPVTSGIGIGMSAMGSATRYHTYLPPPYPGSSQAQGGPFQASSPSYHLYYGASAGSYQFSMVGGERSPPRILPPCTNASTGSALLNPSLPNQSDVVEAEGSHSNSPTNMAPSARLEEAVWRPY
Target sequence (Q13951 whole entry, looked up, the tested form may be a part): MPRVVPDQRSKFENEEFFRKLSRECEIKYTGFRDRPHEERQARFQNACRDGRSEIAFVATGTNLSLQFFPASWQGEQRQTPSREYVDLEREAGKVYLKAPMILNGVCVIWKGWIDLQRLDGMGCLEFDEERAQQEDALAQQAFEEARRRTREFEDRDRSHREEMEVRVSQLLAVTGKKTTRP
TbHK1 inh: blocks Trypanosoma brucei hexokinase 1 activity; recombinant TbHK1, G6PDH-coupled NADH A340; AID 1430; hit rate 0.11% among 220,000; inhibition, % at 10 µM;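 active means inhibition of 50% or more in the single-dose primary screen; inactive means inhibition below 50%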
RanGTP-Impb inh: inhibitors of RanGTP-importin-beta interaction, primary screen, biochemical, FRET, CFP-Ran, YFP-importin-beta, homogeneous; cell-free CFP-Ran/YFP-importin-beta FRET ratio; inhibition, % (no concentration beside the values); hit rate 1.1% among 300,000; AID 2216;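 active means more than half of the replicate wells show a fall in the fluorescence ratio signal beyond about 16%, limit read from the data, passing the limit was not always enough; inconclusive means exactly half of the replicate wells pass the set limit; inactive means fewer than half of replicates pass the limit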;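 further: 0% = DMSO wells and 100% = Ran loaded with GDP instead of GTP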
p97 ATPase inh: human p97 ATPase inhibition; P55072; recombinant p97 ATPase, Kinase-Glo ATP luminescence, 3 h; inhibition, % at 8 µM; hit rate 0.42% among 220,000; in the data active means inhibition above about 15%;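 further: 0% = DMSO vehicle and 100% = wells lacking enzyme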
Runt-CBFb FRET: blocks binding of human RUNX1 Runt domain to CBFb; Q01196+Q13951; Cerulean-Runt/Venus-CBFb FRET ratio 530/480, 1 h; inhibition, % at 20 µM; hit rate 0.46% among 220,000;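 active means inhibition over about 50% at 20 µM in the single-dose screen, limit read from the data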;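 further: 0% = DMSO wells and 100% = excess unlabeled CBFb competitor control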
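Reagent – Venus-CBFb binding partner, 100 nM · Assay system – Cerulean-tagged RUNX1 Runt domain (FRET donor) fusion protein · Input – 100 nM per protein · Incubation – two 1 h room-temperature incubations shielded from light · Measured by – FRET fluorescence · Medium – Tris buffer pH 7.5 with salts and BSA · Benchmarks – unlabeled CBFb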
Hck-Nef inh: human Hck-Nef kinase inhibition | Recombinant Hck-YEEI plus Nef, Z-Lyte FRET kinase assay | AID 463187 | inhibition, % at 20 µM | hit rate 0.68% among 220,000;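 active means Hck-Nef kinase inhibition above about 50%, limit read from the data; inactive means inhibition below that limit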;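 further: 0% = DMSO with Hck plus Nef and 100% = Hck alone without Nef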
Hck-Nef confirm: confirmation of Hck-Nef kinase inhibitors. calls only at 10 µM. Recombinant Hck-YEEI:Nef, Z-Lyte FRET kinase assay. hit rate 28% among 1,300. AID 463188. shares compounds with Hck-Nef inh;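 active means average inhibition of at least 50%, with Z-scores no higher than 3 in both the phospho-tyrosine peptide and fluorescence counterscreens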
The depositor's hits bear a star; i = inactive; ? = inconclusive; nt = no result given; + = active, no number.

SMILES	Runt-SMMHC FRET	TbHK1 inh	RanGTP-Impb inh	p97 ATPase inh	Runt-CBFb FRET	Hck-Nef inh	Hck-Nef confirm
COc1ccc(CCNC(=O)c2cccc(C(=O)NCCc3ccc(OC)cc3)n2)cc1	nt	nt	5.3	nt	nt	nt	nt
COC(=O)c1ccccc1NC(=O)N1CCN(Cc2ccco2)CC1	2.5	-1.6	-2.4	2.8	1.0	64.0*	i
CSc1ccccc1NC(=O)c1cc(-c2cccnc2)nc2ccc(Br)cc12	-3.0	-13.0	-0.2	1.5	-2.3	57.1*	i
COc1cc(C=O)ccc1OC(=O)c1cccnc1	nt	nt	1.4	nt	nt	nt	nt
COC(=O)c1ccc(-n2nnnc2SCC(=O)Nc2ccccc2F)cc1	nt	nt	-4.7	nt	nt	nt	nt
Nc1cc(Cl)ccc1N1CCCCCC1	0.8	-0.8	2.9	2.5	2.2	15.4	nt
Cc1oc(-c2ccccc2F)nc1CSCC(=O)NC1CC1	nt	nt	2.7	nt	nt	nt	nt
CCc1ccc(/C=C2\Oc3c(ccc(O)c3CN3CCN(CCO)CC3)C2=O)cc1	81.2*	-37.0	11.9	3.6	11.7	-21.1	nt
O=C(Nc1nccs1)C1(c2ccc(Cl)cc2)CC1	-3.6	3.2	0.2	-1.9	1.5	-4.1	nt
Oc1c(/C=C/C=C/C=Nc2ccccc2)sc(=S)n1Cc1ccccc1	-6.5	8.1	-0.3	-5.2	17.1	50.2*	i
Cc1sc(NC(=O)C2CCCCC2)c(C#N)c1-c1ccccc1	-3.9	2.2	0.7	-3.8	1.7	1.3	nt
CC(C)(C)n1nc(-c2ccc(F)cc2)c2c(N)ncnc21	-68.2	2.6	?	3.7	1.6	108.6*	+
Fc1ccc(N/N=C/c2ccncc2)c(F)c1	-1.5	-45.6	-2.5	-6.1	0.4	0.2	nt
CCOP(=O)(O)c1ccccc1OCCOCCOc1ccccc1P(=O)(O)OCC	-0.7	-1.0	-1.0	1.8	0.4	94.4*	i
O=C(CN1C(=O)COc2ccccc21)N1CCCC1	nt	nt	-0.5	nt	nt	nt	nt
CCOC(=O)c1[nH]c2ccccc2c1NC(=S)Nc1cc(C)ccc1C	-6.3	-5.4	-15.4	6.0	-1.7	56.8*	i
COc1cc(C2C3=C(CC(C)(C)CC3=O)N(C)C3=C2C(=O)CC(C)(C)C3)ccc1O	nt	nt	10.6	nt	nt	nt	nt
COC(=O)c1c(C)[nH]c(C=O)c1-c1ccccc1	2.0	-4.2	5.0	1.5	-0.3	18.5	nt
CSC1=NC(C(Cl)(Cl)Cl)N=C(c2ccccc2)N1 (configuration not stated)	0.7	-4.6	?	-0.7	0.1	4.7	nt
Cc1ccc(-c2nc3ccccc3s2)cc1NC(=O)c1cc(-n2cnnc2)ccc1Cl	-3.5	-33.1	-1.2	2.7	nt	91.3*	i
CC1=CC(C)[C@H](/C=N/n2c(=O)[nH]c3c([nH]c4ccc(Br)cc43)c2=O)C(C)C1 (some centres not stated)	4.5	7.7	-55.0	4.4	nt	60.7*	i
CN(C1CCCCC1)C(CNS(=O)(=O)c1ccccc1)c1ccccc1 (configuration not stated)	nt	nt	2.5	nt	nt	nt	nt
O=CNCCCc1nc2ccccc2n1CCc1ccccc1	nt	nt	2.8	nt	nt	nt	nt
O=S(=O)(Cc1ccccc1)N1CCN(Cc2ccc3c(c2)OCO3)CC1	-1.7	5.0	158.5*	-0.7	0.7	-0.1	nt
CC1CCc2[nH]c3ccc(C(=O)NCCCOC(C)C)cc3c2C1 (configuration not stated)	7.8	-6.1	21.8*	-3.3	0.4	-5.3	nt
SMILES	Runt-SMMHC FRET	TbHK1 inh	RanGTP-Impb inh	p97 ATPase inh	Runt-CBFb FRET	Hck-Nef inh	Hck-Nef confirm
O=C(NCc1ccccn1)c1ccc(Cl)c(NC2=NC3CS(=O)(=O)CC3S2)c1 (configuration not stated)	nt	nt	-1.7	nt	nt	nt	nt
Fc1cccc(/C=N/Nc2ncnc3nc[nH]c23)c1	-6.1	-48.0	1.7	3.2	-0.1	64.8*	+
N#Cc1nc(/C=C/c2ccccc2)oc1NCCCN1CCOCC1	31.9	-51.1	3.9	-3.2	14.1	53.9*	nt
COc1ccc(C2CC(c3ccccc3)=NN2c2ccc(C(N)=O)cc2)cc1 (configuration not stated)	nt	nt	10.9	nt	nt	nt	nt
CCCCn1c(NCc2ccccc2NS(=O)(=O)c2ccc(C)cc2)nc2ccccc21	-1.1	0.7	2.8	3.0	0.5	2.4	nt
COc1ccc(CNC(=O)C/C(C)=N/NC(=O)COc2ccccc2)cc1	3.4	-0.3	-1.6	4.5	-0.6	22.7	nt
CN(/N=C/C=C/c1ccccc1)c1cc(=O)n(C)c(=O)[nH]1	27.2	-58.0	13.5	5.2	10.7	10.8	nt
O=C(Nc1cccc(S(=O)(=O)NC2=NCCCCC2)c1)c1cc(-c2ccco2)nc2ccccc12	-11.5	16.4	-5.4	-7.6	27.7	92.9*	+
CC1=NOC(=O)/C1=C\c1ccc(-c2ccc(Br)cc2)o1	23.5	15.7	0.6	3.0	nt	113.2*	i
CCOC(=O)Cc1csc(NC(=O)COc2ccc(C)c(C)c2)n1	nt	0.6	-0.8	1.0	nt	52.5*	i
Cc1ccc(NC(=O)CN(C)C(=O)c2ccc(Cl)nc2)cc1	nt	nt	2.0	nt	nt	nt	nt
O=c1cc(O)sc2ccccc12	2.7	-1.3	16.5*	1.6	0.1	-1.3	nt
Nc1c(C(=O)NC2CC2)sc2nc3c(c(-c4ccco4)c12)CC/C3=C/c1ccco1	-18.8	-9.6	nt	28.4*	27.4	85.3*	i
COc1cc2[nH]c(=S)n(Cc3cccs3)c(=O)c2cc1OC	-4.2	-7.7	?	4.5	-1.2	58.9*	i
N#Cc1ccc(/C=C\c2nccc3c2[nH]c2ccccc23)cc1	89.6	-3.3	102.7*	3.4	16.9	57.3*	i
NC(N)=NC(N)=Nc1cccc2ccccc12	17.3	2.4	2.6	-1.7	3.3	-9.9	nt
O=C(NC1CCN(S(=O)(=O)c2ccc(F)cc2)CC1)c1cccnc1	nt	nt	-3.4	nt	nt	nt	nt
c1ccc(CNc2nc(-c3ccccc3)nc3ccccc23)cc1	nt	nt	-1.9	nt	nt	nt	nt
COc1cc(/C=C/C(=O)OCC(=O)Nc2sc3c(c2C#N)CCC(C)C3)ccc1OCC#N (configuration not stated)	-4.9	-14.3	-1.8	11.9	2.4	50.9*	i
CCCn1nc(C(=O)NNC(=O)CCCOc2ccc(C)cc2)c2ccccc2c1=O	nt	nt	-1.3	nt	nt	nt	nt
CCCCNC(=O)C(=O)N/N=C/c1ccc(OCC(=O)Nc2cccc(OC)c2)c(OC)c1	-2.8	-22.1	-1.8	3.5	0.1	70.6*	+
